Where a name gives a salt, the structure may show the parent alone. Read-outs that look alike come from different tables or passages of the source.

Results on eight compounds are retold here after publication PMC4635625 (Neuropharmacology, 2015).

Assay [1] has as its target α6β2‡ nAChR, TrpB (α6:W149) = 5-F1Trp (Rattus norvegicus, UniProt P12390+P43143, L273S/L280S/L348M/R364A/R365A/R367A/W179X). As to the kind of experiment: TEVC dose-response, nonsense suppression, 5-F1Trp at TrpB. It is filed as cell-based.
The target of assay [2] is α6L9′Sβ2L9′SLFM/AAQA (α6β2‡) nAChR (Rattus norvegicus, UniProt P12390+P43143, L273S/L280S/L348M/R364A/R365A/R367A). The experiment in a line: cell-based. Format: cell-based.
For assay [3], the target named is α6β2‡ nAChR, TrpB (α6:W149) = 5-Me-Trp (Rattus norvegicus, UniProt P12390+P43143, L273S/L280S/L348M/R364A/R365A/R367A/W179X). The experiment in a line: TEVC dose-response, nonsense suppression, MeTrp at TrpB. It is filed as cell-based.
In assay [4] the target is α6β2‡ nAChR, TrpB (α6:W149) = 5,6,7-F3Trp (Rattus norvegicus, UniProt P12390+P43143, L273S/L280S/L348M/R364A/R365A/R367A/W179X). The experiment in a line: TEVC dose-response, nonsense suppression, F3Trp at TrpB. Format: cell-based.
The target of assay [5] is α6β2‡ nAChR, TrpB (α6:W149) = 5,7-F2Trp (Rattus norvegicus, UniProt P12390+P43143, L273S/L280S/L348M/R364A/R365A/R367A/W179X). The experiment in a line: TEVC dose-response, nonsense suppression, F2Trp at TrpB. Format: cell-based.
The target in assay [6] is α6β2‡ nAChR, TrpB (α6:W149) = Trp (Rattus norvegicus, UniProt P12390+P43143, L273S/L280S/L348M/R364A/R365A/R367A). As to the kind of experiment: TEVC dose-response, nonsense suppression series, Trp at TrpB. It is filed as cell-based.
Assay [7] has as its system α4β2 nAChR. Conditions: ref Dougherty and Van Arnam, 2014; cited from earlier work.
For assay [8], the target named is TrpB (α6:W149) in α6β2‡ nAChR (Rattus norvegicus, UniProt P12390+P43143, L273S/L280S/L348M/R364A/R365A/R367A). The experiment in a line: Fluorination plot. It is filed as cell-based. Conditions: for cation-π interaction with the indole side chain of TrpB: fluorination plot at TrpB in α6β2‡. The essentials:
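Rat α6β2‡ with UAG at TrpB, 10:1 α6:β2 mRNA, coinjected with photodeprotected fluoro-Trp–tRNA (25 ng mRNA per cell) into stage V–VI Xenopus oocytes; 24–48 h at 18 °C in ND96 pH 7.5. TEVC at −60 mV, 15 s agonist pulses in Ca2+-free ND96. EC50 from Hill fits of normalized averaged data. Log fold-shift in EC50 plotted against calculated cation–fluoro-Trp binding energy.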

Assay [9] concerns the target α6β2‡ nAChR (Rattus norvegicus, UniProt P12390+P43143, L273S/L280S/L348M/R364A/R365A/R367A). Format: cell-based.
In assay [10] the target is α6β2‡ nAChR, TrpB (α6:W149) = 5-Br-Trp (Rattus norvegicus, UniProt P12390+P43143, L273S/L280S/L348M/R364A/R365A/R367A/W179X). As to the kind of experiment: TEVC dose-response, nonsense suppression, BrTrp at TrpB. Format: cell-based.
Assay [11] has as its target α6β2‡ nAChR, TrpB (α6:W149) = 4-F1Trp (Rattus norvegicus, UniProt P12390+P43143, L273S/L280S/L348M/R364A/R365A/R367A/W179X). As to the kind of experiment: TEVC dose-response, nonsense suppression, 4-F1Trp at TrpB. Format: cell-based. To be noted: TrpB = 4-F1Trp; 10:1 α6β2‡.
Assay [12] relates to muscle-type nAChR. To be noted: ref Beene et al., 2002; cited from earlier work.
Assay [13] has as its target α6β2‡ nAChR, TrpB (α6:W149) = 6-F1Trp (Rattus norvegicus, UniProt P12390+P43143, L273S/L280S/L348M/R364A/R365A/R367A/W179X). As to the kind of experiment: TEVC dose-response, nonsense suppression, 6-F1Trp at TrpB. Conditions: TrpB = 6-F1Trp; 10:1 α6β2‡. It is filed as cell-based.
Assay [14] concerns the target α6β2‡ nAChR, TrpB (α6:W149) = 5-CNTrp (Rattus norvegicus, UniProt P12390+P43143, L273S/L280S/L348M/R364A/R365A/R367A/W179X). As to the kind of experiment: TEVC dose-response, nonsense suppression, CNTrp at TrpB. It is filed as cell-based. To be noted: 10:1 α6β2‡.
Where [15] appears, read: agonist panel, α6-biased population, holding potential −60 mV.
[16] abbreviates: agonist panel, α6-biased population, Hill coefficient.
Setting [17] is: agonist panel, α6-biased population, range of maximum currents.
Where [18] appears, read: Table 4, fold-shift in EC50 relative to Trp.

Chain of α6β2‡ nAChR, TrpB (α6:W149) = Trp (P43143 31-493 L280S): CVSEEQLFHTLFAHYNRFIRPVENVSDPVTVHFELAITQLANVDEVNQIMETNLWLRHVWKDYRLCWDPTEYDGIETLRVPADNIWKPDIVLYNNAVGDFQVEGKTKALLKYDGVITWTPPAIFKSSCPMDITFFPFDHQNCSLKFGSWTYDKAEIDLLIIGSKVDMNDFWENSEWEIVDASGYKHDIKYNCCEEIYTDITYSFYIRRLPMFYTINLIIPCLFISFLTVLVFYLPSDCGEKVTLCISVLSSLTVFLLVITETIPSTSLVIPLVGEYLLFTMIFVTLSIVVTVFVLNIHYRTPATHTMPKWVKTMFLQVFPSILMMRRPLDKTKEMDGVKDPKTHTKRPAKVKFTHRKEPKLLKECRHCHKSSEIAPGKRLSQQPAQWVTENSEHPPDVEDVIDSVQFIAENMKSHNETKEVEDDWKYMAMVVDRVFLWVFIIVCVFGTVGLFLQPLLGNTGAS
Chain of α6β2‡ nAChR, TrpB (α6:W149) = Trp (P12390 25-500 L273S/L348M/R364A/R365A/R367A): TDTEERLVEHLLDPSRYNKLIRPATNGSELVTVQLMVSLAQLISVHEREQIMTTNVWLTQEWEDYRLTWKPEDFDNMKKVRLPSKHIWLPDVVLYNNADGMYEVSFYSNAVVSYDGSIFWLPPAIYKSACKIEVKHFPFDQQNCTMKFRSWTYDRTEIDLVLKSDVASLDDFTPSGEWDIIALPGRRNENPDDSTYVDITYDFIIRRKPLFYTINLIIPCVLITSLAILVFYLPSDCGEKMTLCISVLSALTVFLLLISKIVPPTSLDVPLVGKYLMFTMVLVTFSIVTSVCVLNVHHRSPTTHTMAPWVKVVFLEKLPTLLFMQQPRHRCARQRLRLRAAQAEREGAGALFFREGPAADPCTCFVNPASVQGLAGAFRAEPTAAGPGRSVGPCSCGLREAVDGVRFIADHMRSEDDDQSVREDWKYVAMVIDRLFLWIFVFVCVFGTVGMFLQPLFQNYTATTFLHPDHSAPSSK
Chain of α6β2‡ nAChR (P43143 31-493 L280S): as the sequence (P43143 31-493 L280S) above
Chain of α6β2‡ nAChR (P12390 25-500 L273S/L348M/R364A/R365A/R367A): as the sequence (P12390 25-500 L273S/L348M/R364A/R365A/R367A) above
Chain of TrpB (α6:W149) in α6β2‡ nAChR (P43143 31-493 L280S): as the sequence (P43143 31-493 L280S) above
Chain of TrpB (α6:W149) in α6β2‡ nAChR (P12390 25-500 L273S/L348M/R364A/R365A/R367A): as the sequence (P12390 25-500 L273S/L348M/R364A/R365A/R367A) above
Chain of α6L9′Sβ2L9′SLFM/AAQA (α6β2‡) nAChR (P43143 31-493 L280S): as the sequence (P43143 31-493 L280S) above
Chain of α6L9′Sβ2L9′SLFM/AAQA (α6β2‡) nAChR (P12390 25-500 L273S/L348M/R364A/R365A/R367A): as the sequence (P12390 25-500 L273S/L348M/R364A/R365A/R367A) above

Regarding `CN1CCC[C@H]1c1cccnc1` [Nic, (−)-nicotine tartrate], the Imax in assay [1] (Table 4, TrpB = F1Trp) is recorded as 0.07–2.06 µA; in assay [2], 9.48–54.4 µA; in assay [3] (Table 4), 0.31–3.95 µA; in assay [4] (Table 4), 0.05–1.05 µA; in [5] (Table 4) it was 0.32–2.13 µA; in assay [6] (Table 4), 0.09–5.8 µA. Besides, in assay [10] (Table 4), the Imax was 0.08–5.65 µA. In addition, the nH is reported as 1.39 ± 0.06 in assay [1] (Table 4, TrpB = F1Trp); 1.38 ± 0.05 in assay [2]; 1.36 ± 0.05 in [3] (Table 4); 1.28 ± 0.03 in [4] (Table 4); 1.30 ± 0.06 in assay [5] (Table 4); 1.43 ± 0.06 in [6] (Table 4). The compound further registered a nH in [10] (Table 4) of 1.42 ± 0.04. The “cation-π interaction to TrpB” value in assay [7] is on record as “strong cation-π interaction”. For the same compound, in [8], the “cation-π interaction with the indole side chain of TrpB” value is on record as “do not make cation-π interactions”. This compound gave an Eff in assay [9] of 0.49 ± 0.03.

In general, EC50 refers to the concentration that produces a half-maximal response. Compound `C[N+](C)(C)CCOC(N)=O.[Cl-]` [CCh, carbamylcholine chloride] registered an EC50 in [2] (setting [15]) of 1360 ± 50 nM. This compound also had a nH in assay [2] (setting [16]) of 1.12 ± 0.04. In addition, the Imax in assay [2] (setting [17]) is 3.63–52.5 µA.

As for `CC(=O)OCC[N+](C)(C)C` [ACh, Acetylcholine chloride], the Imax in [11] was 0.71–6.92 uA; in assay [2] (setting [17]), 0.28–14.9 µA; in [2] (α6:β2 mRNA ratio 1:1, range of maximum currents), 4.42–14.2; in [2] (α6:β2 mRNA ratio 1:2, range of maximum currents), 3.06–31.7; in [2] (α6:β2 mRNA ratio 1:5, range of maximum currents), 0.70–8.21; in [2] (α6:β2 mRNA ratio 1:10, range of maximum currents) it was 1.01–4.67. In addition, the Imax is given as 1.01–10.9 in assay [2] (α6:β2 mRNA ratio 1:20, range of maximum currents); 0.94–79.5 in assay [2] (α6:β2 mRNA ratio 2:1, range of maximum currents); 0.70–79.9 in assay [2] (α6:β2 mRNA ratio 5:1, range of maximum currents); 4.85–70.7 in [2] (α6:β2 mRNA ratio 10:1, range of maximum currents); 0.25–1.44 in assay [2] (α6:β2 mRNA ratio 20:1, range of maximum currents); 8.25–57.3 in assay [2] (α6:β2 mRNA ratio 50:1, range of maximum currents). The Imax is 0.19–19.4 uA in assay [3] (10:1 α6β2‡); 0.09–1.94 uA in assay [4] (10:1 α6β2‡); 0.18–4.28 uA in assay [13]; 0.76–9.33 uA in [5] (10:1 α6β2‡); 0.28–14.9 uA in assay [6] (10:1 α6β2‡); 0.31–13.3 uA in [14]. In addition, the Imax in assay [10] (10:1 α6β2‡) was 0.22–15.1 uA. Also, the nH in assay [1] (TrpB = 5-F1Trp, 10:1 α6β2‡) is 1.37 ± 0.03; in assay [2] (setting [16]) it was 1.36 ± 0.03; in assay [2] (α6:β2 mRNA ratio 1:1, Hill coefficient), 1.15 ± 0.06; in assay [2] (α6:β2 mRNA ratio 1:2, Hill coefficient), 1.23 ± 0.05; in [2] (α6:β2 mRNA ratio 1:5, Hill coefficient), 0.95 ± 0.04; in [2] (α6:β2 mRNA ratio 1:10, Hill coefficient), 0.83 ± 0.02. Further, the nH in assay [2] (α6:β2 mRNA ratio 1:20, Hill coefficient) is 0.86 ± 0.03; in assay [2] (α6:β2 mRNA ratio 2:1, Hill coefficient) it was 1.14 ± 0.03; in [2] (α6:β2 mRNA ratio 5:1, Hill coefficient) it was 1.17 ± 0.04; in [2] (α6:β2 mRNA ratio 10:1, Hill coefficient), 1.17 ± 0.04; in [2] (α6:β2 mRNA ratio 20:1, Hill coefficient) it was 1.64 ± 0.05; in assay [2] (α6:β2 mRNA ratio 50:1, Hill coefficient) it was 1.17 ± 0.03. For the same compound, the nH came out at 1.18 ± 0.02 in assay [3] (10:1 α6β2‡); 1.04 ± 0.03 in assay [4] (10:1 α6β2‡); 1.30 ± 0.04 in assay [13]; 1.43 ± 0.02 in assay [5] (10:1 α6β2‡); 1.36 ± 0.03 in assay [6] (10:1 α6β2‡); 1.32 ± 0.04 in assay [10] (10:1 α6β2‡). For the same compound, in assay [2] (α6L9′Sβ2L9′SLFM/AAQA in oocytes), the “currents in response to acetylcholine” value is “greater than 1 µA”. Besides, the cation-π interaction result in assay [12] is listed as “does”. Further, the “cation-π interaction to TrpB” value in [7] is “strong cation-π interaction”. Moreover, in assay [8] (10:1 α6β2‡, trend excludes 5-CNTrp and 4-F1Trp), the “slope of linear trend of fluorination plot” value was −0.10. In addition, the “cation-π interaction with the indole side chain of TrpB” value in assay [8] is given as “strong cation-π interaction”.

Consider `O=c1cccc2n1C[C@@H]1CNC[C@H]2C1` [Cyt, cytisine], for which, in assay [2], the Imax was 0.57–31.9 µA, the nH is 1.31 ± 0.05 and the “potency (EC50) relative to ACh” value is on record as “slightly more potent”. The same compound returned an EC50 in assay [2] (EC50) of 27 ± 1 nM. For the same compound, the Eff in assay [9] is recorded as 0.28 ± 0.01.

For `C[N+](C)(C)CCO` [Ch, choline chloride], in assay [2], the Imax is listed as 2.08–15.4 µA and the nH is given as 1.32 ± 0.05. The compound also displayed an EC50 in assay [2] (EC50) of 159000 ± 7000 nM. Moreover, the Eff in assay [9] turned out to be 0.33 ± 0.02.

`c1cnc2cc3c(cc2n1)[C@@H]1CNC[C@H]3C1` [Var, varenicline] showed an EC50 in assay [2] (EC50, agonist panel, α6-biased population, holding potential −60 mV) of 31 ± 3 nM. The “potency (EC50) relative to ACh” value in assay [2] (agonist panel at α6β2‡, in words) is “slightly more potent”. The compound also gave a nH in assay [2] (setting [16]) of 1.08 ± 0.08. Also, in [2] (setting [17]), the Imax was 0.51–12.1 µA.

In the case of `Clc1ccc(C2CC3CCC2N3)cn1` (racemic) [Epi, (±)-epibatidine], in assay [2] (setting [16]), the nH was found to be 1.9 ± 0.2. In addition, the Imax in assay [2] (setting [17]) is reported as 0.47–2.81 µA.

On to `C1=C(/c2cncnc2)CCCNCC/1` [TC299], for which the EC50 in [1] (Table 4, TrpB = F1Trp) is 220 ± 10 nM; in assay [2] (setting [15]) it was 71 ± 3 nM; in assay [3] (Table 4), 73 ± 4 nM; in assay [4] (Table 4), 630 ± 30 nM; in [5] (Table 4) it was 138 ± 6 nM; in [6] (Table 4), 93 ± 4 nM. The same compound displayed an EC50 in assay [10] (Table 4) of 250 ± 8 nM. Also, the Imax is given as 0.27–3.49 µA in assay [1] (Table 4, TrpB = F1Trp); 1.73–21.9 µA in assay [2] (setting [17]); 0.15–2.35 µA in assay [3] (Table 4); 0.05–0.28 µA in assay [4] (Table 4); 0.06–1.87 µA in assay [5] (Table 4); 0.33–3.78 µA in assay [6] (Table 4). Besides, in [10] (Table 4), the Imax is reported as 0.1–7.71 µA. Besides, the nH in assay [1] (Table 4, TrpB = F1Trp) turned out to be 1.01 ± 0.04; in assay [2] (setting [16]), 0.99 ± 0.04; in assay [3] (Table 4), 0.92 ± 0.03; in assay [4] (Table 4), 0.90 ± 0.03; in assay [5] (Table 4) it was 0.98 ± 0.04; in assay [6] (Table 4), 1.09 ± 0.04. The compound also displayed a nH in assay [10] (Table 4) of 1.01 ± 0.03. The Fold was 2.37 in assay [1] (Table 4, fold-shift in EC50 relative to Trp, TrpB = F1Trp); 0.78 in assay [3] (setting [18]); 6.77 in assay [4] (setting [18]); 1.48 in assay [5] (setting [18]); 1 in [6] (setting [18]); 2.69 in assay [10] (setting [18]).
